The results in this text go back to ChEMBL document CHEMBL1127011, “Structure-activity relationship of glycine betaine analogs on osmotolerance of enteric bacteria” (1993).

Each structure is given as a SMILES string.

One assay has as its system Escherichia coli. Description: Maximum NaCl molar concentration that showed 50% bacterial growth in Escherichia coli 31 at MM+0.1 mmol Choline. The assay is classed as functional. In a few lines: (§1)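 Single colony from MacConkey agar subcultured overnight in minimal medium at 37 °C. Inoculum: 1:200 dilution of 0.5 McFarland standard (~5 × 10^5 cfu/mL final) into minimal medium with NaCl 0.1–1 M in 0.1 M steps. Test compound 0.1 mM, alone or with GB or Chol 0.1 mM. OD600 read at 48 h. Endpoint is highest NaCl giving ≥50% growth versus full-growth tubes. Mean of three ±SD.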
On to `Br.C[N+](C)(C)CC(=O)[N-]S(=O)(=O)c1ccc(NC(=O)CBr)cc1`, for which the Max salt tolerance was 0.8.

For `C[N+]1(CS(=O)(=O)[O-])CCOCC1`, the Max salt tolerance was found to be 0.9.

Take `C[N+](C)(C)CP(=O)([O-])O` [HYDROGEN (TRIMETHYLAMMONIO)METHYLPHOSPHONATE]: the Max salt tolerance stood at 0.83.

Consider `CCC(=O)Nc1ccc(S(=O)(=O)[N-]C(=O)C[N+](C)(C)C)cc1`, for which the Max salt tolerance came to 0.8.

Consider `C[N+](C)(C)CC(=O)NS(=O)(=O)c1ccc(N)cc1.[Cl-]`, for which the Max salt tolerance was 0.9.

For `C[N+](C)(C)CC(=O)Nc1ccc(S(N)(=O)=O)cc1.[Cl-]`, the Max salt tolerance is on record as 0.9.

Consider `CC(=O)Nc1ccc(S(=O)(=O)[N-]C(=O)C[N+](C)(C)C)cc1`, for which the Max salt tolerance stood at 0.8.

A further assay has as its system Escherichia coli. Description: Maximum NaCl molar concentration that showed 50% bacterial growth in Escherichia coli 31 at minimum media (MM). The assay is classed as functional. In short, it runs like this: as §1
Consider `Br.C[N+](C)(C)CC(=O)[N-]S(=O)(=O)c1ccc(NC(=O)CBr)cc1`, for which the Max salt tolerance is listed as 0.63.

For `C[N+]1(CS(=O)(=O)[O-])CCOCC1`, the Max salt tolerance came out at 0.77.

`C[N+](C)(C)CP(=O)([O-])O` [HYDROGEN (TRIMETHYLAMMONIO)METHYLPHOSPHONATE]: the Max salt tolerance is on record as 0.6.

Regarding `CCC(=O)Nc1ccc(S(=O)(=O)[N-]C(=O)C[N+](C)(C)C)cc1`, the Max salt tolerance worked out at 0.7.

On to `C[N+](C)(C)CC(=O)NS(=O)(=O)c1ccc(N)cc1.[Cl-]`, for which the Max salt tolerance is 0.73.

In the case of `C[N+](C)(C)CC(=O)Nc1ccc(S(N)(=O)=O)cc1.[Cl-]`, the Max salt tolerance is given as 0.73.

`CC(=O)Nc1ccc(S(=O)(=O)[N-]C(=O)C[N+](C)(C)C)cc1`: the Max salt tolerance was 0.7.

A further assay deals with Escherichia coli. Kind of assay: Maximum NaCl molar concentration that showed 50% bacterial growth in Escherichia coli K10 at MM+0.1 mmol GB (Glycine Betaine). The assay is classed as functional. In short, it runs like this: as §1
In the case of `Br.C[N+](C)(C)CC(=O)[N-]S(=O)(=O)c1ccc(NC(=O)CBr)cc1`, the Max salt tolerance is listed as 0.86.

For `C[N+]1(CS(=O)(=O)[O-])CCOCC1`, the Max salt tolerance was 0.97.

In the case of `C[N+](C)(C)CP(=O)([O-])O` [HYDROGEN (TRIMETHYLAMMONIO)METHYLPHOSPHONATE], the Max salt tolerance is 0.87.

For the molecule `CCC(=O)Nc1ccc(S(=O)(=O)[N-]C(=O)C[N+](C)(C)C)cc1`, the Max salt tolerance amounted to 0.9.

Consider `C[N+](C)(C)CC(=O)NS(=O)(=O)c1ccc(N)cc1.[Cl-]`, for which the Max salt tolerance is 0.9.

In the case of `C[N+](C)(C)CC(=O)Nc1ccc(S(N)(=O)=O)cc1.[Cl-]`, the Max salt tolerance amounted to 0.9.

For `CC(=O)Nc1ccc(S(=O)(=O)[N-]C(=O)C[N+](C)(C)C)cc1`, the Max salt tolerance was 0.9.

In a further assay the test system is Escherichia coli. Description: Maximum NaCl molar concentration that showed 50% bacterial growth in Escherichia coli 31 at MM+0.1 mmol GB (Glycine Betaine). Type of assay: functional. In a few lines:
as §1
Take `Br.C[N+](C)(C)CC(=O)[N-]S(=O)(=O)c1ccc(NC(=O)CBr)cc1`: the Max salt tolerance came out at 0.9.

For `C[N+]1(CS(=O)(=O)[O-])CCOCC1`, the Max salt tolerance is recorded as 0.97.

Turning to `C[N+](C)(C)CP(=O)([O-])O` [HYDROGEN (TRIMETHYLAMMONIO)METHYLPHOSPHONATE], the Max salt tolerance was 0.9.

Regarding `CCC(=O)Nc1ccc(S(=O)(=O)[N-]C(=O)C[N+](C)(C)C)cc1`, the Max salt tolerance was found to be 0.9.

In the case of `C[N+](C)(C)CC(=O)NS(=O)(=O)c1ccc(N)cc1.[Cl-]`, the Max salt tolerance worked out at 0.9.

Take `C[N+](C)(C)CC(=O)Nc1ccc(S(N)(=O)=O)cc1.[Cl-]`: the Max salt tolerance was found to be 0.9.

As for `CC(=O)Nc1ccc(S(=O)(=O)[N-]C(=O)C[N+](C)(C)C)cc1`, the Max salt tolerance is 0.9.

A further assay relates to Escherichia coli. Kind of assay: Maximum NaCl molar concentration that showed 50% bacterial growth in Escherichia coli ATCC 25922 at minimum media (MM). Type of assay: functional. In a few lines:
as §1
As for `Br.C[N+](C)(C)CC(=O)[N-]S(=O)(=O)c1ccc(NC(=O)CBr)cc1`, the Max salt tolerance stood at 0.1.

For the molecule `C[N+]1(CS(=O)(=O)[O-])CCOCC1`, the Max salt tolerance is reported as 0.2.

As for `C[N+](C)(C)CP(=O)([O-])O` [HYDROGEN (TRIMETHYLAMMONIO)METHYLPHOSPHONATE], the Max salt tolerance stood at 0.33.

For `CCC(=O)Nc1ccc(S(=O)(=O)[N-]C(=O)C[N+](C)(C)C)cc1`, the Max salt tolerance was 0.4.

In the case of `C[N+](C)(C)CC(=O)NS(=O)(=O)c1ccc(N)cc1.[Cl-]`, the Max salt tolerance came out at 0.5.

Take `C[N+](C)(C)CC(=O)Nc1ccc(S(N)(=O)=O)cc1.[Cl-]`: the Max salt tolerance is 0.5.

Consider `CC(=O)Nc1ccc(S(=O)(=O)[N-]C(=O)C[N+](C)(C)C)cc1`, for which the Max salt tolerance amounted to 0.4.

The next assay deals with Escherichia coli. Kind of assay: Maximum NaCl molar concentration that showed 50% bacterial growth in Escherichia coli K10 at MM+0.1 mmol Choline. The assay is classed as functional. In a few lines:
as §1
In the case of `Br.C[N+](C)(C)CC(=O)[N-]S(=O)(=O)c1ccc(NC(=O)CBr)cc1`, the Max salt tolerance is 0.8.

For the molecule `C[N+]1(CS(=O)(=O)[O-])CCOCC1`, the Max salt tolerance is 0.87.

With `C[N+](C)(C)CP(=O)([O-])O` [HYDROGEN (TRIMETHYLAMMONIO)METHYLPHOSPHONATE], the Max salt tolerance stood at 0.77.

`CCC(=O)Nc1ccc(S(=O)(=O)[N-]C(=O)C[N+](C)(C)C)cc1`: the Max salt tolerance turned out to be 0.83.

With `C[N+](C)(C)CC(=O)NS(=O)(=O)c1ccc(N)cc1.[Cl-]`, the Max salt tolerance came out at 0.86.

As to `C[N+](C)(C)CC(=O)Nc1ccc(S(N)(=O)=O)cc1.[Cl-]`, the Max salt tolerance came to 0.86.

Turning to `CC(=O)Nc1ccc(S(=O)(=O)[N-]C(=O)C[N+](C)(C)C)cc1`, the Max salt tolerance was 0.83.

In the next assay the test system is Escherichia coli. Description: Maximum NaCl molar concentration that showed 50% bacterial growth in Escherichia coli ATCC 25922 at MM+0.1 mmol Choline. The assay is classed as functional. In a few lines: as §1
Turning to `Br.C[N+](C)(C)CC(=O)[N-]S(=O)(=O)c1ccc(NC(=O)CBr)cc1`, the Max salt tolerance was 0.8.

Take `C[N+]1(CS(=O)(=O)[O-])CCOCC1`: the Max salt tolerance was 0.23.

Regarding `C[N+](C)(C)CP(=O)([O-])O` [HYDROGEN (TRIMETHYLAMMONIO)METHYLPHOSPHONATE], the Max salt tolerance was determined as 0.77.

As to `CCC(=O)Nc1ccc(S(=O)(=O)[N-]C(=O)C[N+](C)(C)C)cc1`, the Max salt tolerance is 0.8.

As to `C[N+](C)(C)CC(=O)NS(=O)(=O)c1ccc(N)cc1.[Cl-]`, the Max salt tolerance is recorded as 0.8.

On to `C[N+](C)(C)CC(=O)Nc1ccc(S(N)(=O)=O)cc1.[Cl-]`, for which the Max salt tolerance was 0.8.

Regarding `CC(=O)Nc1ccc(S(=O)(=O)[N-]C(=O)C[N+](C)(C)C)cc1`, the Max salt tolerance turned out to be 0.8.

A further assay deals with Escherichia coli. Description: Maximum NaCl molar concentration that showed 50% bacterial growth in Escherichia coli K10 at minimum media (MM). The assay is classed as functional. In a few lines: as §1
Consider `Br.C[N+](C)(C)CC(=O)[N-]S(=O)(=O)c1ccc(NC(=O)CBr)cc1`, for which the Max salt tolerance turned out to be 0.3.

For the molecule `C[N+]1(CS(=O)(=O)[O-])CCOCC1`, the Max salt tolerance turned out to be 0.63.

As for `C[N+](C)(C)CP(=O)([O-])O` [HYDROGEN (TRIMETHYLAMMONIO)METHYLPHOSPHONATE], the Max salt tolerance amounted to 0.4.

Take `CCC(=O)Nc1ccc(S(=O)(=O)[N-]C(=O)C[N+](C)(C)C)cc1`: the Max salt tolerance is 0.57.

Take `C[N+](C)(C)CC(=O)NS(=O)(=O)c1ccc(N)cc1.[Cl-]`: the Max salt tolerance turned out to be 0.56.

Take `C[N+](C)(C)CC(=O)Nc1ccc(S(N)(=O)=O)cc1.[Cl-]`: the Max salt tolerance turned out to be 0.56.

As to `CC(=O)Nc1ccc(S(=O)(=O)[N-]C(=O)C[N+](C)(C)C)cc1`, the Max salt tolerance is given as 0.57.

A further assay has as its system Escherichia coli. Kind of assay: Maximum NaCl molar concentration that showed 50% bacterial growth in Escherichia coli ATCC 25922 at MM+0.1 mmol GB (Glycine Betaine). The assay is classed as functional. In short, it runs like this:
as §1
As to `Br.C[N+](C)(C)CC(=O)[N-]S(=O)(=O)c1ccc(NC(=O)CBr)cc1`, the Max salt tolerance is 0.86.

Consider `C[N+]1(CS(=O)(=O)[O-])CCOCC1`, for which the Max salt tolerance is reported as 0.83.

Turning to `C[N+](C)(C)CP(=O)([O-])O` [HYDROGEN (TRIMETHYLAMMONIO)METHYLPHOSPHONATE], the Max salt tolerance is listed as 0.8.

`CCC(=O)Nc1ccc(S(=O)(=O)[N-]C(=O)C[N+](C)(C)C)cc1`: the Max salt tolerance stood at 0.86.

With `C[N+](C)(C)CC(=O)NS(=O)(=O)c1ccc(N)cc1.[Cl-]`, the Max salt tolerance was 0.83.

As for `C[N+](C)(C)CC(=O)Nc1ccc(S(N)(=O)=O)cc1.[Cl-]`, the Max salt tolerance turned out to be 0.83.

As to `CC(=O)Nc1ccc(S(=O)(=O)[N-]C(=O)C[N+](C)(C)C)cc1`, the Max salt tolerance was 0.86.
